Tested on: MS2 coat protein
Assay: apparent Kd, MS2 coat protein; higher = weaker binding; RNA-MaP array; FMN 200 µM where present
Procedure, shortened: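 Designs on Illumina sequencing-chip clusters, transcribed by stalled E. coli RNA polymerase, were exposed to SNAP-549-labelled MS2 coat protein in doubling steps from 0.7 or 1.5 nM up to 3 µM, without and then with constant ligand. The buffer held 100 mM Tris-HCl pH 7.5, 80 mM KCl, 4 mM MgCl2, BSA, DTT, yeast tRNA and Tween-20. Apparent Kd values are medians of filtered per-cluster binding-curve fits to green signal normalised to red-channel RNA signal and control-cluster median Fmax.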

[1] = designed as: OFF switch for flavin mononucleotide, no ligand
[2] = ligand present: flavin mononucleotide, designed as: OFF switch for flavin mononucleotide
[3] = designed as: ON switch for flavin mononucleotide, no ligand
[4] = ligand present: flavin mononucleotide, designed as: ON switch for flavin mononucleotide

## CGAUGACAAAGUCAUCGAAUACGAACAUGAGGAUCACCCAUGUAGGAUAUGCUACUCAAAGAGUAGCAGAAGGACAUGUGCCUU
[1]
  apparent Kd: 36.9 nM
[2]
  apparent Kd: 271 nM

## CGAUGAGGAGUGAGGAUAUCGUGUUCGAAAGAACGUGAGAAGGCACAUGAGGAUCACCCAUGUGAAACUUGUCG
[1]
  apparent Kd: 17.1 nM
[2]
  apparent Kd: 23.9 nM

## CGCAACUCAGAUCUUUUGAACAUGAGGAUCACCCAUGUAUUGAGAAGGAGCUGGAAGAGAGACAGCUAGGAUAUCAGAGUUGCG
[1]
  apparent Kd: 5.4 nM
[2]
  apparent Kd: 5.73 nM

## CGCAACUCUUCACAUGUAAACAUGAGGAUCACCCAUGUAUUGAGAAGGAGGAAGAAGAGAGAUUCCUAGGAUAUCAGAGUUGCG
[1]
  apparent Kd: 6.42 nM
[2]
  apparent Kd: 5.84 nM

## CGCAACUCUUCUCAUGUAAACAUGAGGAUCACCCAUGUAAUGAGAAGGAGGAAGAAGAGAGAUUCCUAGGAUAUCAGAGUUGCG
[1]
  apparent Kd: 5.41 nM
[2]
  apparent Kd: 5.52 nM

## CGCAAGUAUACAUGAGGAUCACCCAUGUCAAUCAUGGUAUUCAGAAGGUACAAUUCAAUAUAUAGUAAGGAUAUGAAAUUUGCG
[3]
  apparent Kd: 107 nM
[4]
  apparent Kd: 112 nM

## CGCAAGUCAGGAUAUUCGACUGGUAAAUCAGUGGAUCAGUAGGAGAAGGGACAUGAGGAUCACCCAUGUUUGUA
[1]
  apparent Kd: 27.8 nM
[2]
  apparent Kd: 30 nM

## CGCACUAUACAUGAGGAUCACCCAUGUUAAUAUGAGAUAGUCAGAAGGCAUUGUUUGAGAAAUUAUGAGGAUAUGAAUAGUGCG
[3]
  apparent Kd: 100 nM
[4]
  apparent Kd: 23.7 nM

## CGCAUGCGUAGAAUUAGCAGCUGACAGGAUAUGACAUGAGGAUCACCCAUGUGAAUUAAGAAGAGUCAGAAGGGUCACGAUGCG
[1]
  apparent Kd: 9.98 nM
[2]
  apparent Kd: 9.98 nM

## CGCAUGCGUAGAAUUAGUUGCUGACAGGAUAUGACAUGAGGAUCACCCAUGUGAUUUAAGAAGAGUCAGAAGGGUCACGAUGCG
[1]
  apparent Kd: 10.7 nM
[2]
  apparent Kd: 15.1 nM

## CGCUAAGAUGGGUCUAAUGGACCAUAGGAUAUGCUUGUACAUGAGGAUCACCCAUGUAAUAUUGUGCAGAAGGGUGGAUUUGCG
[3]
  apparent Kd: 26.4 nM
[4]
  apparent Kd: 19.6 nM

## CGCUAAGAUGGGUUUAAUGGAGCAUAGGAUAUGCUUGUACAUGAGGAUCACCCAUGUAAUAUUGUGCAGAAGGGUGCAUUUGCG
[3]
  apparent Kd: 126 nM
[4]
  apparent Kd: 75.1 nM

## CGCUACAGCCAGAAGGACAUGAGGAUCACCCAUGUAGGAUAUGGGAGACGCGGUCCAGUGUAGAGAAACUACGCUACUGUAGCG
[3]
  apparent Kd: 87.3 nM
[4]
  apparent Kd: 73.4 nM

## CGCUACGUUUCGUAGCAGUGUCAUCGAGAAGGCCCUGACAUGAGGAUCACCCAUGUUAAAACACAGGAGGAUAUCGAUGAUACA
[3]
  apparent Kd: 4.39 nM
[4]
  apparent Kd: 4.56 nM

## CGCUACGUUUCGUAGCAGUGUCAUCGAGAAGGCCCUGACAUGAGGAUCACCCAUGUUGUUACAUGGGAGGAUAUCGAUGAUACG
[3]
  apparent Kd: 13 nM
[4]
  apparent Kd: 5.4 nM

## CGCUAGUCAGGAUAUACGCACAUGUCACCAGACGUGAAGGGACAUGAGGAUCACCCAUGUAGAAGGGACUAGCC
[1]
  apparent Kd: 98.5 nM
[2]
  apparent Kd: 246 nM

## CGCUAUGACAUAGGAUAUUGAUACAUGAGGAUCACCCAUGUCAACCAUGAAGCUCGAAUUGUUGACAAGAAGGAUGUGGUAGCG
[3]
  apparent Kd: 157 nM
[4]
  apparent Kd: 72.9 nM

## CGCUCAAGAGAGAAGGAUAGAGUCAGAAGGCGUUACAUGAGGAUCACCCAUGUUUUGUAUAGUAACGAGGAUAUGAAAUGAGCG
[1]
  apparent Kd: 19.7 nM
[2]
  apparent Kd: 15 nM

## CGCUGAGGCGAGAAGGCACAAGAGUGGUGGCGGACAUGAGGAUCACCCAUGUGAGGAUAUCGCACUUGGCGGUGCCUAAAACUA
[1]
  apparent Kd: 344 nM
[2]
  apparent Kd: 39 nM

## CGCUGUCACGCAGGAUAUGCAUUGGAUUACAAUGCAGAAGGGCGAUUACAUGAGGAUCACCCAUGUGUAGACAGUGAAGAAGAG
[3]
  apparent Kd: 300 nM
[4]
  apparent Kd: 42.3 nM

## CGGAGCAUCGAGAAGGGCACAUGGACAACUAAACAUGAGGAUCACCCAUGUGCAGGAUAUCGAAAAUCAUGUGGCCUUGGCCGU
[1]
  apparent Kd: 15.9 nM
[2]
  apparent Kd: 155 nM

## CGGAUGUCAGGAUAUCGUGCAUACAACGAAAGUUCUAUGUGCGAGAAGGGACAUGAGGAUCACCCAUGUUAACG
[1]
  apparent Kd: 59.5 nM
[2]
  apparent Kd: 250 nM

## CGGCCGGGCCGAGGAUAUAAGUCUAGGACAUGAGGAUCACCCAUGUAUGUCUUAGAAGGCGGCCCGGCCAGCCUGUUACAGGCA
[3]
  apparent Kd: 31.2 nM
[4]
  apparent Kd: 5.85 nM

## CGGCGGAAAGGAUAUGCAUUAAUAUCAAAAUGUGGGCCACGACAUGAGGAUCACCCAUGUAGAAGGUUCAGCCA
[1]
  apparent Kd: 16.4 nM
[2]
  apparent Kd: 13.3 nM

## CGGUAAACCACAGGAUAUGGCUAGCAUAGCUAGCCAGAAGGGUGGUCGAAACCAUGUAAAUACAUGAGGAUCACCCAUGUAUCC
[3]
  apparent Kd: 501 nM
[4]
  apparent Kd: 52.6 nM

## CGGUCACAUGAGGAUCACCCAUGUACCUACCCGAUGAAGUCGCAGGAUAUCCAUUACUUUACGUAGGAGAAGGGUGACGCUCGC
[3]
  apparent Kd: 49.7 nM
[4]
  apparent Kd: 79.3 nM

## CGGUCGAUGUAAGGAUAUCGACUGGAAUACAGUCGAGAAGGUACAUGAGGAUCACCCAUGUAAUCCAAUAAUAAAUAACGACCG
[1]
  apparent Kd: 12.6 nM
[2]
  apparent Kd: 22.5 nM

Reference: the EternaBench riboswitch data
